Reference: ChEMBL document CHEMBL4834471 (J Med Chem, 2021)
Activity calls are given as the source filed them. The rule behind the calls is not given here.

Key:
[1] = tested on: Monocyte; test: Cytotoxicity against human monocytes assessed as reduction in LDH release at 1 to 10 uM after 2 to 24 hrs by CytoTox96 nonradioactive assay; type: cell-based; conditions: dose lower 1 µM, time lower 2 hrs, dose upper 10 µM, time upper 24 hrs
Method in brief: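 Monocytes at 4 × 10^5/mL in monocyte medium treated 2 or 24 h at 37 °C, 5% CO2, with 0.1% DMSO vehicle. LDH release measured by CytoTox 96 kit, with Triton X-100 (0.8%) defining maximum release.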

[2] = tested on: Mus musculus; test: Antiinflammatory activity in zymosan-induced CD-1 mouse peritonitis model assessed as reduction in LTC4 level at 3 mg/kg, po preincubated with compound for 60 mins followed by zymosan addition and measured after 30 mins by ELISA; type: functional, organism-based; conditions: time 90.0 min
Method in brief: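 Oral dosing at 3 mg/kg in zymosan-induced peritonitis; mice killed 30 min after zymosan; LTC4 in peritoneal exudate measured by ELISA; two-tailed unpaired t-test of log data.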

In the case of `Cc1c(C)c2c(c(C)c1O)CC[C@@](C)(CCCC(C)CCCC(C)CCCC(C)C(=O)O)O2` (some centres not stated), the Activity [1] is reported as “Non-Toxic”.

`CC(c1cc2ccccc2s1)N(O)C(N)=O` (configuration not stated) was tested, and the Activity [2] was “inactive”.
